This is an account of results in ChEMBL document CHEMBL4513216, “Probing the Open Global Health Chemical Diversity Library for Multistage-Active Starting Points for Next-Generation Antimalarials” (ACS Infect Dis, 2020).

The series in a line: Toxicity liver stage against HepG2, at 10uM. In kind it is cell-based. Also noted: test concentration 10 uM, cell line HepG2-A16-CD81EGFP. The conditions noted are these: human, HepG2-A16-CD81EGFP cells; read-out: INHIBITION
Summed up:
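Uninfected HepG2-A16-CD81EGFP cells, 3 × 10^3 per well, 1536-well, plated on prespotted compound at 10 μM final, parasite-free screening media added to match infected plates; puromycin 10 μM positive, DMSO 0.5% negative; run in parallel with 48 h PbLuc assay at 37 °C, 5% CO2; viability by CellTiter-Glo luminescence, normalized to controls.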

On to `CNS(=O)(=O)c1ccc(CNC(=O)NCc2cc[nH]n2)cc1`, for which the cytotoxicity at 10 µM was determined as 1.91%.
On to `CS(=O)(=O)N1CCOCC12CCN(Cc1ccoc1)CC2`, for which the cytotoxicity at 10 µM came to 7.81%.
With `CC(C)N(C)C(=O)c1ccc(CNc2ncc(C#N)cc2Cl)cc1`, the cytotoxicity at 10 µM stood at 15.9%.
As for `c1cnc2[nH]c(C3CCCNC3)c(CN3CCCOCC3)c2c1` (stereo not given), the cytotoxicity at 10 µM is -1.43%.
Regarding `c1cnc(N2CCC(C3CCN(CCCn4cccn4)C3)CC2)nc1` (stereo not given), the cytotoxicity at 10 µM was found to be 7.5%.
For `O=C1CC[C@@H](CN(Cc2ccncc2)Cc2nc(CC3CC3)no2)N1`, the cytotoxicity at 10 µM was 3.86%.
With `Cn1cnn(CC(=O)NCc2ccccc2F)c1=O` the figure was 2.4%; with `Cc1nc(N2CCOCC2)nc2c1CN(CC(=O)N(C)C)CC2`, -101%; with `Cc1ccc(C(=O)Nc2ccc3c(c2)N(C)CCN(C)C3)c(=O)[nH]1`, -2.17%.
On to `Cc1ccc(CN2CC3(CCN(S(=O)(=O)c4ccccc4)C3)C2)o1`, for which the cytotoxicity at 10 µM was -2.3%.
Consider `COCCN(Cc1ccccn1)C(=O)Nc1cccnc1-n1cccn1`, for which the cytotoxicity at 10 µM amounted to 1.06%.
With `CN(C)S(=O)(=O)N1C[C@@H](OCc2cccnc2)[C@H]2OCCC[C@H]21`, the cytotoxicity at 10 µM was determined as 0.74%.
`c1cncc(OCC2CN(Cc3nccs3)Cc3nccn3C2)c1` (stereo not given): the cytotoxicity at 10 µM is 6.9%.
On to `CCNc1nc2cn(-c3ccc(C)c(C)c3)c(=O)c-2c[nH]1`, for which the cytotoxicity at 10 µM came out at 0.255%.
As for `CN(Cc1noc(C2CC2)n1)C1CCN(CCn2cccn2)C1` (stereo not given), the figure is -4.32%.
`CCc1cc(CNC(=O)NCc2ccc(N3CCCCC3)cc2)on1`: the cytotoxicity at 10 µM was 1.27%.
Take `NC(=O)CN(C(=O)Cc1cccc(C(F)(F)F)c1)C1CCCC1`: the cytotoxicity at 10 µM was 3.71%.
Turning to `Cc1ccc(C(=O)NCCC2CN(c3cnn(C)c(=O)c3)CCO2)s1` (stereo not given), the cytotoxicity at 10 µM is -1.38%.
With `CS(=O)(=O)Cc1nc(CN2CCOc3ccccc3C2)cs1` the figure was 5.81%.
For the compound `CC(=O)N1CCN(CCNS(=O)(=O)c2cc(F)cc(F)c2)CC1`, the cytotoxicity at 10 µM came out at 7.24%.
As for `CC(C)c1nccn1C1CCCN(C(=O)c2ccc3c(c2)COC3)C1` (stereo not given), the figure is 3.19%; as for `CNC(=O)C(C)CN(C)C(=O)Nc1cc(-n2cccc2)ccc1F` (stereo not given), -5.28%.
As for `Cc1ccc(-c2nc(CN3CCOC(Cn4cncn4)C3)cs2)o1` (stereo not given), the cytotoxicity at 10 µM was found to be 4.5%.
As for `Cc1cc(NC(=O)C2CN(Cc3ccccc3)CCO2)ccn1` (stereo not given), the cytotoxicity at 10 µM came to 54.9%.
With `C1CCN(CCO[C@@H]2CC[C@H]3[C@H]2OCCN3CC2CCOCC2)C1`, the cytotoxicity at 10 µM was 2.98%.
For the compound `O=C(Nc1ccc(F)cc1)C1CNCCN1C(=O)CC1CCCCC1` (stereo not given), the cytotoxicity at 10 µM was determined as 7.01%.
For the compound `c1csc(CN2CCC3(CCOCC3COCC3CC3)CC2)n1` (stereo not given), the cytotoxicity at 10 µM was found to be 5.02%.
Regarding `CNC(=O)CN1CC[C@H]2CN(C(=O)c3ccccc3C)C[C@H]2C1`, the cytotoxicity at 10 µM worked out at 0.793%.
For the compound `Cc1nn(CC(C)C)c(C)c1CC(=O)N1CCCC(NS(C)(=O)=O)C1` (stereo not given), the cytotoxicity at 10 µM was determined as 6.29%.
As for `O=S(=O)(NCC1COc2ccccc2C1)N1CCCC1` (stereo not given), the figure is -7.74%; as for `CC(C)(CO)Nc1ccc(-c2nc(-c3ccccc3F)no2)cn1`, 9.62%; as for `O=C1C(NCc2ccc3c(c2)CCO3)CCN1Cc1ccccc1` (stereo not given), 6.39%.
Turning to `COC1C[C@@H]2CN(C(=O)c3[nH]nc4c3CCCC4)C[C@@H]2C1` (stereo not given in full), the cytotoxicity at 10 µM was found to be 0.0252%.
For the compound `CCOC(=O)N1CCC(Nc2cc(CC)nc3c(C)c(C)nn23)CC1`, the cytotoxicity at 10 µM was determined as 11.8%.
For the compound `CN1CCCN(Cc2nc(Cc3ccccc3)n[nH]2)CC1`, the cytotoxicity at 10 µM is -7.47%.
As for `Cc1ccc(SCCCNC(=O)c2cn(C3CCC(N)CC3)nn2)cc1` (stereo not given), the cytotoxicity at 10 µM is -8.33%.
Regarding `O=C(NCCn1ccnc1)N1CCN(Cc2ccsc2)CC1`, the cytotoxicity at 10 µM is -15.3%.
As for `Fc1cnc(N2CCN(Cc3ccc(-c4cc[nH]n4)o3)CC2)nc1`, the cytotoxicity at 10 µM is -6%.
With `Cn1cnc2c1CCN(Cc1nc(-c3ccsc3)no1)C2`, the cytotoxicity at 10 µM was -3.29%.
In the case of `OCCNC1CSCCc2ccccc21` (stereo not given), the cytotoxicity at 10 µM is -1.44%.
Take `CCC(C(=O)NCCc1ccn(-c2ccccc2)n1)N1CCCC1=O` (stereo not given): the cytotoxicity at 10 µM turned out to be 6.18%.
As for `Cn1ccnc1S(=O)(=O)C(C(=O)N1CCCCC1)c1ccccc1` (stereo not given), the figure is 24.5%; as for `CCn1cc(Br)c(C(=O)NCc2ccccc2)n1`, 7.61%; as for `Cc1cnn(CCC(=O)N2CCC(Nc3cccnn3)CC2)c1`, -8.11%.
With `CC(SCCC(=O)NC(N)=O)c1ccccc1F` (stereo not given) the figure was 5.87%; with `O=S(=O)(C1CC1)N1CCO[C@H]2[C@H](OCCN3CCCC3)CC[C@@H]21`, -5.63%.
For `Cn1c(N)c2c(=O)n(C)c(-c3ccccc3)cc2c(C#N)c1=O`, the cytotoxicity at 10 µM came out at 1.57%.
For `CNC(=O)[C@@H]1CN(C(=O)COC)C[C@H]1c1ccnc(N2CCCC2)n1`, the cytotoxicity at 10 µM was 2.75%.
For the compound `CC(C)C[C@@H]1N[C@H](C(=O)NCC2CC2)Cc2c[nH]c3cccc1c23`, the cytotoxicity at 10 µM was 12.4%.
Turning to `Cc1ccc2c(n1)N(CC(C)C)CCN(C(=O)Cc1ccccn1)C2`, the cytotoxicity at 10 µM amounted to 12.7%.
Take `Fc1ccc(-c2nnc(CN3CCCC3Cn3cccn3)o2)cc1` (stereo not given): the cytotoxicity at 10 µM is -5.65%.
Turning to `CCN(C)C[C@@H]1CN(S(=O)(=O)c2cccc(Cl)c2)C[C@@H]1CO`, the cytotoxicity at 10 µM was -8.3%.
On to `CC(O)CN1CCN(C(=O)c2cc3ccccc3c(=O)[nH]2)CC1` (stereo not given), for which the cytotoxicity at 10 µM was -2.64%.
Take `O=C(NCCc1cccc(O)c1)NC1CCN(c2ccccc2)C1=O` (stereo not given): the cytotoxicity at 10 µM was 5.68%.
`CC(C)(C)c1cc(NC(=O)CN2CCCC2Cn2cncn2)on1` (stereo not given): the cytotoxicity at 10 µM was 5.91%.
As for `COCC1Cn2nnc(-c3cnn(C)c3)c2CN1Cc1ccsc1` (stereo not given), the figure is 2.11%; as for `COc1ccc(Br)cc1NCC(=O)NC(C)(C#N)C1CC1` (stereo not given), 23.4%; as for `CCC(Nc1ncnc2sc(C(=O)O)c(C)c12)c1ccnn1C` (stereo not given), 0.512%.
As for `Cc1nn(C)c2c(=O)n(Cc3ccc(F)cc3)nnc12`, the cytotoxicity at 10 µM was 3.41%.
With `CC(C)c1nnc(NC(=O)N(C)Cc2ccc(C(N)=O)cc2)s1`, the cytotoxicity at 10 µM is 12%.
As for `c1csc(CCNC2CCc3ncnn3C2)c1` (stereo not given), the figure is 17.3%; as for `CCc1ocnc1C(=O)Nc1ccc2ccn(CCN(C)C)c2c1`, 4.81%; as for `COc1c(NC(=O)N(C)CCOc2ccccc2)c(C)nn1C`, 19.2%.
As for `CC(C)N1[C@H](CN2CCCC2)C[C@@H]2CN(C(=O)c3ccoc3)CC[C@@H]21`, the cytotoxicity at 10 µM was -135%.
Consider `CCc1ncncc1C(=O)NCCNc1ncnc2sccc12`, for which the cytotoxicity at 10 µM is -5.68%.
Regarding `CCS(=O)(=O)Nc1ccc2[nH]c(C3CCC3)nc2c1`, the cytotoxicity at 10 µM was -13.2%.
On to `OCCn1cc(CN2CCN(CCOc3ccccc3)CC2)cn1`, for which the cytotoxicity at 10 µM is -8.43%.
Turning to `Cc1nc(CCNC(=O)c2cc(C(C)C)nn2C)sc1C`, the cytotoxicity at 10 µM is 22.4%.
As to `Cc1n[nH]c(C)c1CN(C)C(C(=O)O)c1ccc2c(c1)OCO2` (stereo not given), the cytotoxicity at 10 µM stood at 6.86%.
With `CC(C)N1CCOC[C@H]1c1nc(-c2ccncc2)c[nH]1` the figure was 6.73%.
